Key:
[1] = target: tropomyosin (rabbit cardiac α-tropomyosin) (Oryctolagus cuniculus, UniProt P58772); assay: LSPR binding of cTnT-C14 peptides to immobilized tropomyosin; details: peptide 2 μM, mutants vs WT
Procedure, shortened: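 Rabbit cardiac α-Tm immobilized on a carboxyl-gold LSPR chip from 50 μg/mL in 10 mM Na acetate pH 4.0. Blocked with 1 M ethanolamine, then 1 mM 6-mercapto-1-hexanol in 30% EtOH. Peptides flowed at 20 μL/min for 4 min in 0.1 M KCl, 3 mM MgCl2, 10 mM imidazole-HCl pH 7.0; buffer dissociation to baseline or plateau. Plateau Δpm taken; 1:1 fit; KD = koff/kon.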

F-actin = F-actin (Oryctolagus cuniculus, UniProt P68135); assay: LSPR direct binding of cTnT-C14 peptides to immobilized F-actin; set-up: species or system rabbit; details: mutants vs WT
Procedure, shortened: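 Rabbit back-muscle F-actin immobilized on a carboxyl-gold LSPR chip with no Tm, run as for the Tm binding assay. Chip blocked with ethanolamine and 6-mercapto-1-hexanol. Peptides flowed at 20 μL/min in 0.1 M KCl, 3 mM MgCl2, 10 mM imidazole-HCl pH 7.0, then buffer dissociation. Plateau Δpm taken; rate constants from 1:1 fit; KD = koff/kon.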

Sequence: INVLRNRINDNQKV [E16]
- Tm binding / binding signal (in words) [1]: non-Tm-binding
- F-actin binding / binding signal (in words) (F-actin): non-actin-binding

From article PMC13334471 (Journal of molecular and cellular cardiology, 2026)
